Data published in ChEMBL document CHEMBL1157790, “3'-bromo analogues of pyrimidine nucleosides as a new class of potent inhibitors of Mycobacterium tuberculosis” (J Med Chem, 2010).
Converted amounts (≈) assume the structure as drawn.

Tests used:
[1] = test system: Mycobacterium tuberculosis; experiment: Antimycobacterial activity against Mycobacterium tuberculosis H37Ra after 6 days by microplate alamar blue assay; assay type: functional; settings: 144 h
Summary of the method: (§1)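 H37Ra from frozen inoculum, 2.5 × 10⁵ CFU/mL final, in 7H9GC medium; compounds from 10 mg/mL DMSO stock tested at 100, 50, 25, 10, 5 and 1 μg/mL in triplicate, run twice. Incubated 6 days, then alamar blue plus Tween 80 added, read after 24 h visually and by fluorescence. Percent inhibition against bacteria-only and medium-only wells; MIC50 is the lowest concentration giving ~50% inhibition.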

[2] = test system: Mycobacterium tuberculosis; experiment: Antimycobacterial activity against Mycobacterium tuberculosis H37Ra at 25 ug/ml after 4 days; assay type: functional
Summary of the method: (§2)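 THP-1 cells, 2 × 10⁵/well, differentiated 3 days with 100 nM PMA, then infected 3 h with ~10⁷ CFU H37Ra. Non-phagocytosed bacteria removed. Compounds at 25, 10, 5 or 1 μg/mL in triplicate, rifampicin or isoniazid controls at 2.5 μg/mL, 4 days. Lysates plated in serial dilution on 7H11, colonies counted at 2-3 weeks. Percent CFU reduction versus untreated control; run twice.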

[3] = test system: Mycobacterium tuberculosis; experiment: Antimycobacterial activity against Mycobacterium tuberculosis H37Ra at 10 ug/ml after 4 days; assay type: functional; summary of the method: as §2
[4] = Cytotoxicity against human HuH7 cells after 2 days by XTT assay; assay type: cell-based, Huh-7
Summary of the method: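 Huh-7 cells seeded at 2 × 10⁴/well and allowed to attach 6-8 h, then exposed to 200, 100, 50, 10 and 1 μg/mL compound, DMSO control, 2 days at 37 °C. XTT reagent added for 4 h at 37 °C; absorbance read at 450-500 nm.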

[5] = Cytotoxicity against human HuH7 cells assessed as incorporation of [3H]thymidine into DNA after 2 days by scintillation counting; assay type: cell-based, Huh-7
Summary of the method: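 Huh-7 cells plated at 1 × 10⁴/well, compounds at 200, 100, 50, 10 and 1 μg/mL in triplicate, DMSO control, 2 days at 37 °C. Pulsed with 0.5 μCi/well [³H]-thymidine for 12-18 h, harvested onto filters, and incorporated DNA label counted by liquid scintillation.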

[6] = test system: Mycobacterium tuberculosis; experiment: Antimycobacterial activity against Mycobacterium tuberculosis H37Ra at 100 ug/ml after 6 days by microplate alamar blue assay; assay type: functional; settings: 144 h; summary of the method: as §1
[7] = test system: Mycobacterium tuberculosis; experiment: Antimycobacterial activity against Mycobacterium tuberculosis H37Ra at 50 ug/ml after 6 days by microplate alamar blue assay; assay type: functional; settings: 144 h; summary of the method: as §1
[8] = test system: Mycobacterium tuberculosis; experiment: Antimycobacterial activity against Mycobacterium tuberculosis H37Ra at 5 to 10 ug/ml after 6 days by microplate alamar blue assay; assay type: functional; summary of the method: as §1
[9] = test system: Mycobacterium tuberculosis; experiment: Antimycobacterial activity against Mycobacterium tuberculosis H37Ra at 2.5 ug/ml after 4 days; assay type: functional; summary of the method: as §2
[10] = test system: Mycobacterium tuberculosis; experiment: Antimycobacterial activity against Mycobacterium tuberculosis H37Ra at 25 ug/ml after 6 days by microplate alamar blue assay; assay type: functional; settings: 144 h; summary of the method: as §1
[11] = test system: Mycobacterium tuberculosis; experiment: Antimycobacterial activity against Mycobacterium tuberculosis H37Ra at 10 ug/ml after 6 days by microplate alamar blue assay; assay type: functional; settings: 144 h; summary of the method: as §1
[12] = test system: Mycobacterium tuberculosis; experiment: Antimycobacterial activity against Mycobacterium tuberculosis H37Ra at 1 ug/ml after 6 days by microplate alamar blue assay; assay type: functional; settings: 144 h; summary of the method: as §1
[13] = test system: Mycobacterium tuberculosis; experiment: Antimycobacterial activity against Mycobacterium tuberculosis H37Ra at 5 ug/ml after 6 days by microplate alamar blue assay; assay type: functional; settings: 144 h; summary of the method: as §1

## Cc1cn([C@H]2C[C@H](Br)[C@@H](CO)O2)c(=O)[nH]c1=O
[1]
  MIC50: 5 µg/mL (≈ 16.4 µM)
[2]
  Activity: 90%
[3]
  Activity: 50%
[4]
  CC50 at 48 h: > 100 µg/mL
[5]
  CC50 at 48 h: > 100 µg/mL
[6]
  inhibition at 100 µg/mL: 100%
[7]
  inhibition at 50 µg/mL: 82%
[8]
  inhibition (INH): 5%

## CO[C@H]1/C=C/O[C@@]2(C)Oc3c(C)c(O)c4c(O)c(c(/C=N/N5CCN(C)CC5)c(O)c4c3C2=O)NC(=O)/C(C)=C\C=C\[C@H](C)[C@H](O)[C@@H](C)[C@@H](O)[C@@H](C)[C@H](OC(C)=O)[C@@H]1C [RIFAMPIN]
[1]
  MIC50: < 0.5 µg/mL
[9]
  Activity: >98%

## O=c1[nH]c(=O)n([C@@H]2O[C@H](CO)[C@@H](Br)[C@@H]2O)cc1F
[10]
  inhibition at 25 µg/mL: 50%
[1]
  MIC50: 25 µg/mL (≈ 76.9 µM)
[4]
  CC50 at 48 h: > 100 µg/mL
[5]
  CC50 at 48 h: > 100 µg/mL
[6]
  inhibition at 100 µg/mL: 91%

## O=c1[nH]c(=O)n([C@H]2C[C@@H](I)[C@@H](CO)O2)cc1F
[4]
  CC50 at 48 h: > 100 µg/mL
[5]
  CC50 at 48 h: > 100 µg/mL
[6]
  inhibition at 100 µg/mL: 40%

## O=c1[nH]c(=O)n([C@H]2C[C@H](F)[C@@H](CO)O2)cc1F
[6]
  inhibition at 100 µg/mL: 0%

## Cc1cn([C@@H]2O[C@H](CO)[C@@H](Br)[C@@H]2O)c(=O)[nH]c1=O
[11]
  inhibition at 10 µg/mL: 75%
[12]
  inhibition at 1 µg/mL: 50%
[1]
  MIC50: 1 µg/mL (≈ 3.11 µM)
[2]
  Activity: >90%
[3]
  Activity: 80%
[4]
  CC50 at 48 h: > 100 µg/mL
[5]
  CC50 at 48 h: > 100 µg/mL
[6]
  inhibition at 100 µg/mL: 50%

## O=c1[nH]c(=O)n([C@H]2C[C@@H](Cl)[C@@H](CO)O2)cc1F
[10]
  inhibition at 25 µg/mL: 40%
[1]
  MIC50: 25 µg/mL (≈ 94.5 µM)
[4]
  CC50 at 48 h: > 100 µg/mL
[5]
  CC50 at 48 h: > 100 µg/mL
[6]
  inhibition at 100 µg/mL: 90%
[7]
  inhibition at 50 µg/mL: 60%

## O=c1[nH]c(=O)n([C@@H]2O[C@H](CO)[C@H](O)[C@H]2Br)cc1F
[10]
  inhibition at 25 µg/mL: 50%
[4]
  CC50 at 48 h: > 100 µg/mL
[5]
  CC50 at 48 h: > 100 µg/mL
[6]
  inhibition at 100 µg/mL: 0%

## O=c1[nH]c(=O)n([C@H]2C[C@H](Cl)[C@@H](CO)O2)cc1F
[4]
  CC50 at 48 h: > 100 µg/mL
[5]
  CC50 at 48 h: > 100 µg/mL
[6]
  inhibition at 100 µg/mL: 40%

## O=c1[nH]c(=O)n([C@H]2C[C@H](I)[C@@H](CO)O2)cc1F
[4]
  CC50 at 48 h: > 100 µg/mL
[5]
  CC50 at 48 h: > 100 µg/mL
[6]
  inhibition at 100 µg/mL: 32%

## Cc1cn([C@H]2C[C@H](Cl)[C@@H](CO)O2)c(=O)[nH]c1=O
[1]
  MIC50: 50 µg/mL (≈ 192 µM)
[4]
  CC50 at 48 h: > 100 µg/mL
[5]
  CC50 at 48 h: > 100 µg/mL
[6]
  inhibition at 100 µg/mL: 68%
[7]
  inhibition at 50 µg/mL: 50%

## O=c1ccn([C@@H]2O[C@H](CO)[C@H](O)[C@H]2Br)c(=O)[nH]1
[4]
  CC50 at 48 h: > 100 µg/mL
[5]
  CC50 at 48 h: > 100 µg/mL
[6]
  inhibition at 100 µg/mL: 0%

## Cc1cn([C@H]2C[C@H](F)[C@@H](CO)O2)c(=O)[nH]c1=O [ALOVUDINE]
[6]
  inhibition at 100 µg/mL: 0%

## N[C@@H]1CONC1=O [CYCLOSERINE]
[10]
  inhibition at 25 µg/mL: 80%
[13]
  inhibition at 5 µg/mL: 50%
[1]
  MIC50: 5 µg/mL (≈ 49 µM)
[7]
  inhibition at 50 µg/mL: 100%

## Cc1cn([C@@H]2O[C@H](CO)[C@H](O)[C@H]2Br)c(=O)[nH]c1=O
[1]
  MIC50: 25 µg/mL (≈ 77.9 µM)
[4]
  CC50 at 48 h: > 100 µg/mL
[5]
  CC50 at 48 h: > 100 µg/mL
[6]
  inhibition at 100 µg/mL: 80%
[7]
  inhibition at 50 µg/mL: 60%

## Cc1cn([C@H]2C[C@H](I)[C@@H](CO)O2)c(=O)[nH]c1=O
[4]
  CC50 at 48 h: > 100 µg/mL
[5]
  CC50 at 48 h: > 100 µg/mL
[6]
  inhibition at 100 µg/mL: 0%

## O=c1[nH]c(=O)n([C@H]2C[C@@H](Br)[C@@H](CO)O2)cc1F
[10]
  inhibition at 25 µg/mL: 40%
[1]
  MIC50: 25 µg/mL (≈ 80.9 µM)
[4]
  CC50 at 48 h: > 100 µg/mL
[5]
  CC50 at 48 h: > 100 µg/mL
[6]
  inhibition at 100 µg/mL: 100%
[7]
  inhibition at 50 µg/mL: 63%

## NNC(=O)c1ccncc1 [ISONIAZID]
[12]
  inhibition at 1 µg/mL: 100%
[1]
  MIC50: < 1 µg/mL
[9]
  Activity: >98%

## O=c1[nH]c(=O)n([C@H]2C[C@H](Br)[C@@H](CO)O2)cc1F
[1]
  MIC50: 50 µg/mL (≈ 162 µM)
[4]
  CC50 at 48 h: > 100 µg/mL
[5]
  CC50 at 48 h: > 100 µg/mL
[6]
  inhibition at 100 µg/mL: 80%
[7]
  inhibition at 50 µg/mL: 50%

## O=c1ccn([C@@H]2O[C@H](CO)[C@@H](Br)[C@@H]2O)c(=O)[nH]1
[4]
  CC50 at 48 h: > 100 µg/mL
[5]
  CC50 at 48 h: > 100 µg/mL
[6]
  inhibition at 100 µg/mL: 24%
